High-throughput results from PubChem.
KCNK9 block: blocks the human KCNK9 two-pore domain potassium channel; hit rate 1.2% among 310,000; Q9NPC2; B-score at 10 µM; HEK293 KCNK9, FluxOR thallium flux fluorescence; stronger effect = lower value;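 active means ratio B-score over 3 SD below the library mean, with starting fluorescence within 5 SD of its mean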;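 further: negative B-score means less thallium flux so channel inhibition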
KCNQ1 act: human KCNQ1 channel potentiation or activation | hit rate 0.35% among 310,000 | CHO-K1 KCNQ1, thallium flux FluxOR fluorescence; stronger effect = higher value | B-score at 10 µM | AID 2648 | P51787;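 active means fluorescence ratio B-score, a plate-corrected score, at least three library SD, with initial intensity B-score within 5 SD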
Target sequence (P51787 whole entry, looked up): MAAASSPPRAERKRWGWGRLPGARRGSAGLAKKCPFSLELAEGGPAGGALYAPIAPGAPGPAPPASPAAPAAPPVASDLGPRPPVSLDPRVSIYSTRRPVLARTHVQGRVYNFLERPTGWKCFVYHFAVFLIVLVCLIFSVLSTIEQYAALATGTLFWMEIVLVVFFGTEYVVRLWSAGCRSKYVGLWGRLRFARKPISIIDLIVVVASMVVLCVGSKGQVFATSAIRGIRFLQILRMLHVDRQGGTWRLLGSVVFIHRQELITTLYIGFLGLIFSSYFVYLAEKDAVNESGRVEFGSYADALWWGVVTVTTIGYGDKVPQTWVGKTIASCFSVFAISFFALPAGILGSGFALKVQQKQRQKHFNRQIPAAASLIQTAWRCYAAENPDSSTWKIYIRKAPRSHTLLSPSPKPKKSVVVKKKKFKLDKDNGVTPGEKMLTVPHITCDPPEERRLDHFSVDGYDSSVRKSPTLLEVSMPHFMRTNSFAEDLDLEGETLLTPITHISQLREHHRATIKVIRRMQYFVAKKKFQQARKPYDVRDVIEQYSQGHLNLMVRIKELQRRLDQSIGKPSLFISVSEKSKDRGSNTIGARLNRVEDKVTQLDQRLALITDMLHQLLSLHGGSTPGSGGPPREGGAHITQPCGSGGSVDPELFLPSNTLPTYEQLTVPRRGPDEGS
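assay system = KCNQ1-transfected CHO-K1 cells | medium = assay buffer with matched DMSO | probe or stimulus = depolarizing K+/Tl+ stimulus, K2SO4 and Tl2SO4 each 12.5 mM in 5x stock | dosing = single dose | incubation = dye 90 min, compound 20 min, room temperature | detection = kinetic FluxOR fluorescence, 10 s baseline plus 110 s post-stimulus | evaluation = ratio B score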
KCNQ1 block: blocks the human KCNQ1 potassium channel; P51787; CHO-K1 KCNQ1, FluxOR thallium flux fluorescence; stronger effect = higher value; B-score at 10 µM; hit rate 1.3% among 310,000; AID 2642;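 active means compounds whose thallium flux B-score, printed positive for inhibition, exceeds three library SD while starting fluorescence stays within three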;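 further: channel opened by potassium depolarization with thallium stimulus after 20 min compound exposure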
Kir21 inh: Kir2.1 (mouse) channel inhibition | AID 1672 | hit rate 0.85% among 310,000 | B-score at 10 µM | HEK293-Kir2.1, FluxOR thallium flux fluorescence; stronger effect = lower value;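 active means fluorescence ratio B-score at or below minus 3 SD of library scores, with starting-brightness B-score within 2 SD, cut at about -4.2 in these data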;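 further: channel flux triggered by added potassium and thallium sulfate stimulus; B-score of peak minus minimum fluorescence over baseline after thallium stimulus; more negative B-score means stronger Kir2.1 block with less thallium influx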
hERG rescue: hERG (human) protection from proarrhythmic block. CHO-hERG, FluxOR thallium flux, dofetilide IC70 present. Q12809. AID 1511. activation (rescue from dofetilide block), less the hit threshold, % at 10 µM. hit rate 0.51% among 310,000;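 active means activation above the mean of controls blocked by dofetilide plus 5 SD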;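 further: thallium influx through hERG after potassium depolarization seen as dye fluorescence rise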
KCNK3 inh: human KCNK3 channel inhibition, primary screen. hit rate 0.84% among 340,000. O14649. B-score at 10 µM. AID 602410. CHO-KCNK3 thallium flux, FluxOR fluorescence; stronger effect = lower value;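 active means B-score under library mean minus 4 SD, starting fluorescence ratio at most library mean plus 5 SD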;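 further: more negative B-score means stronger inhibition of thallium flux through KCNK3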
Hits are given with their value; 0 = inactive; - = no result given. Most compounds without a hit are left out; they make up all but 3.7% or so of the library.

SMILES	KCNK9 block	KCNQ1 act	KCNQ1 block	Kir21 inh	hERG rescue	KCNK3 inh
CCCc1ccc(-c2ccc(C(=O)O)cc2)nc1	0	0	0	0	5.9	0
CC(C)(C)c1cnnn1-c1ccc(NC(=O)c2ccc(Br)o2)cc1	-7.1	0	0	0	0	0
COc1cccc(-c2c(C(=O)N/N=C/c3ccc(C)o3)nnn2-c2nonc2N)c1	0	0	0	0	0	0
CC(Oc1cccc(Cl)c1)C(=O)NCCCCc1ccccc1 (stereo unspecified)	0	0	0	-5.5	0	0
CN(C)CCC(Oc1ccccc1OCc1ccccc1)c1ccccc1 (stereo unspecified)	0	0	0	-4.6	0	0
O=C(O)COCC(=O)Nc1ccc(-n2nc(C(F)(F)F)cc2-c2cccs2)cc1	0	0	0	0	0	0
C=CCN(CC=C)C(=S)NC(=O)c1ccc(C)c(Br)c1	0	56	0	0	87	0
COc1ccc(OC)c(COC(=O)c2cccc(S(=O)(=O)N3CCCCC3)c2)c1	-	-	-	-	-	-8.8
CC1CCCN(c2ccc([N+](=O)[O-])cc2C(=O)c2ccccc2)C1 (stereo unspecified)	0	0	6	0	0	0
O=C(NC1CCN(c2ncccn2)CC1)c1c(F)cccc1F	0	0	0	0	0	0
Cn1c(-c2sccc2OCc2ccc(Cl)cc2Cl)n[nH]c1=S	0	0	0	-5.5	0	0
Cc1nc(C)n(CC(C)C(=O)N2CCN(S(=O)(=O)c3ccccc3)CC2)n1 (stereo unspecified)	0	0	0	0	0	0
Cc1cccc(-c2nnc(-c3cccc4ccccc34)o2)c1	-	-	-	-	-	-9.54
COc1ccc(C(=O)OC(COc2ccccc2)Cn2ccnc2)cc1 (stereo unspecified)	0	0	0	-7	0	0
CCCC1NC(=S)N(C2CCCCC2)C1=O (stereo unspecified)	0	0	0	0	0	0
CCCOc1cccc(NC(=O)c2c(-c3ccccc3)noc2C)c1	0	0	0	0	0	0
COc1ccc(S(=O)(=O)NCCCn2ccnc2)cc1Cl	0	0	0	0	0	0
CCc1cc(/C(Cc2cscn2)=N\O)c(O)cc1O	0	0	0	0	0	0
CCC(CC)NC(=O)c1ccccc1Oc1ccccc1	0	0	0	-6.9	0	0
O=C1OCCC1Sc1nc2ccccc2c(=O)n1Cc1ccc(F)cc1 (stereo unspecified)	0	11	0	0	9.9	0
C=CCc1ccc(OCCOCCN(C)C)c(OC)c1	0	0	0	0	0	0
C=CCN(CC=C)C(=S)NC(=O)c1ccc(OC)cc1	0	13	0	0	28	0
CNc1nc(NCc2ccccc2)c2ccccc2n1	0	0	0	-5.4	0	0
O=c1c(/C=C(\O)c2ccc(F)cc2)nc2ccccc2n1-c1ccccc1	0	0	6	0	0	0
CCC(Oc1ccccc1OC)C(=O)N1CC(=O)Nc2ccccc21 (stereo unspecified)	0	0	0	0	0	0
SMILES	KCNK9 block	KCNQ1 act	KCNQ1 block	Kir21 inh	hERG rescue	KCNK3 inh
Cc1nc(SCC(=O)c2ccc(F)c(F)c2)[nH]c(=O)c1Oc1ccc(F)cc1	0	0	0	0	0	0
CCNc1ccc(Br)cc(C(=O)/C=C/c2c(Cl)cccc2Cl)c1=O	0	0	6	0	0	-9
COc1ccc(CC(=O)N(Cc2ccccc2)C(C)C)cc1	0	0	0	-4.3	0	0
CS(=O)(=O)N(Cc1ccccc1)c1ccc(C(=O)Nc2ccc(C(N)=O)cc2)cc1	0	0	0	0	46	0
O=C1ON=C(c2ccccc2)/C1=C/c1ccc(O)c(O)c1	0	0	0	-5.2	0	0
O=C(c1ccccc1)C1Oc2ccccc2C2CC(c3cccs3)=NN12 (stereo unspecified)	0	0	0	0	0	0
Cc1ccc(S(=O)(=O)N(C)C)cc1NC(=O)COC(=O)/C(=C/c1ccc(F)cc1)c1cccs1	-7.3	0	0	0	0	0
CC(=O)NN1C(=O)/C(=C/c2ccc(Br)o2)SC1=S	0	0	0	0	0	0
O=C(Nc1cccc(N2C(=O)C=CC2=O)c1)c1cccs1	0	0	0	-5.9	0	0
Cc1ccc(NC(=S)NNC(=O)c2ccccc2O)c(C)c1	0	0	10	0	0	0
O=[N+]([O-])c1c(O)c(Cl)cc(Cl)c1Cl (tested in a mixture with another compound)	-	-	-	-	-	0
COCc1c(C(=O)Nc2cccc(S(=O)(=O)N3CCCCC3)c2)oc2ccccc12	-	-	-	-	-	-9.3
COc1ccc(-n2c(SCC#N)nc3c(sc(=S)n3-c3ccccc3)c2=O)c(OC)c1	0	0	0	0	0	0
COc1ccc(C(=O)N(Cc2ccccc2)c2cccc(C)c2)cc1	0	0	0	0	0	0
COc1ccc2[nH]c3c(N4CCN(Cc5ccc6c(c5)OCO6)CC4)ncnc3c2c1	0	0	0	0	0	0
CN(C)c1nc(SCc2ccccc2Cl)nc2c1CCCC2	0	0	0	0	0	0
C/C(N)=C(/C#N)C(=O)COC(=O)c1ccccc1O	0	0	0	0	0	0
O=C(CCC(=O)Nc1ccccc1Cl)NNC(=O)Nc1cccc([N+](=O)[O-])c1	0	0	0	0	0	0
Cc1cc(C(=O)NNC(=O)c2ccc(C)c([N+](=O)[O-])c2)c(C)o1	-	-	-	-	-	0
CCN(CC)CCN1c2ccccc2Sc2ccccc21	0	0	0	-4.7	0	0
Clc1ccc(CSc2nnc(CNc3cccc(Cl)c3)o2)cc1	0	0	6	0	0	0
Cc1ccc(NC(=O)Cn2c(=O)n(Cc3ccco3)c(=O)c3ccccc32)c(C)c1	0	0	0	0	0	0
COc1ccc(NC(=O)NCCN2CCc3ccccc3C2)cc1	0	0	0	0	0	0
COCCCN1C(=O)c2ccc(C(=O)Nc3ccc(C)cc3C)cc2C1=O	0	0	0	0	0	0
Cc1ccc(C(=O)C(OC(=O)CNC(=O)c2ccc(Cl)cc2)c2ccccc2)cc1 (stereo unspecified)	0	0	0	0	0	0
SMILES	KCNK9 block	KCNQ1 act	KCNQ1 block	Kir21 inh	hERG rescue	KCNK3 inh
Cc1ccccc1NC(=S)NC(=O)COc1ccccc1C	0	0	0	0	0	0
O=C(COc1ccc([N+](=O)[O-])cc1Cl)N(C1CCCCC1)C1CCS(=O)(=O)C1 (stereo unspecified)	-	-	-	-	-	0
CCOc1ccc2[nH]c(=O)c(CN(Cc3ccco3)C(CC)c3nnnn3Cc3ccccc3)cc2c1 (stereo unspecified)	0	0	8	0	0	0
S=C(Nc1cccc(Cl)c1)NC1CC2CCCC(C1)N2C1CCCC1 (stereo unspecified)	0	0	0	0	0	0
COc1cccc(C(=O)C2CCCN(Cc3cccc(OCCO)c3)C2)c1 (stereo unspecified)	0	0	0	0	0	0
CC1CC(C)CN(C(=O)c2cccc(N3C(=O)c4ccccc4C3=O)c2)C1 (stereo unspecified)	-	-	-	-	-	0
CCc1c2ccccc2nn1-c1ccccc1C(=O)C(C)=O	0	0	0	-4.8	0	0
